ChEMBL document CHEMBL4152184, “NB 06: From a simple lysosomotropic aSMase inhibitor to tools for elucidating the role of lysosomes in signaling apoptosis and LPS-induced inflammation” (Eur J Med Chem, 2018)

Assays:
MONO-MAC-6 [1] = assay: Upregulation of IL-6 mRNA expression level in LPS-stimulated human MONO-MAC-6 cells at 5 uM preincubated for 30 mins followed by LPS stimulation measured after 4 hrs by qRT-PCR method (reference value: 76.46); type: functional
MONO-MAC-6 [2] = assay: Downregulation of IL-6 mRNA expression level in LPS-stimulated human MONO-MAC-6 cells at 5 uM preincubated for 30 mins followed by LPS stimulation measured after 1 hr by qRT-PCR method (reference value: 1); type: functional
[3] = molecular target: T1, Acid ceramidase (Homo sapiens) (UniProt Q13510); assay: Inhibition of TNFalpha-stimulated acid ceramidase in human PBMC assessed as ratio of C24:1-ceramide/lipid phosphate level at 10 uM preincubated for 30 mins followed by TNFalpha stimulation measured after 4 hrs by HPLC method (reference value: 3.05); type: cell-based
T1 sequence (whole entry): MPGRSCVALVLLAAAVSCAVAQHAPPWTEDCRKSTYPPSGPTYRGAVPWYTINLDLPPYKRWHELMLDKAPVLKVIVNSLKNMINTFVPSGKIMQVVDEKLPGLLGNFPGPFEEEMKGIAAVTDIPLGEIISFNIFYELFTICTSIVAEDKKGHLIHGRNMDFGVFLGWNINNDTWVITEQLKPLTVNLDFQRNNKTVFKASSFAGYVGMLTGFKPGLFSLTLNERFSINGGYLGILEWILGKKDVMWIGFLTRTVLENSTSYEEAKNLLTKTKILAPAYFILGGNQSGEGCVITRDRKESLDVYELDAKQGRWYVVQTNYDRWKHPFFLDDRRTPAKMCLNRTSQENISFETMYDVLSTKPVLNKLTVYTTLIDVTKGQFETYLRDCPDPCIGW
Procedure, shortened: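 Human macrophages from primary culture were preincubated 30 min with 10 µM compound. They were then stimulated 4 h with mmLDL (54 µg/mL), TNFalpha (3 ng/mL) or exogenous C6-ceramide (10 µM), or left unstimulated. Individual ceramide species (C16 and C24:1) were quantified in the cell lipid extracts.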

MONO-MAC-6 [4] = assay: Downregulation of IL-6 mRNA expression level in human MONO-MAC-6 cells at 5 uM incubated for 30 mins measured after 2 hrs by qRT-PCR method relative to control; type: functional
MONO-MAC-6 [5] = assay: Downregulation of CXCL2 mRNA expression level in human MONO-MAC-6 cells at 5 uM incubated for 30 mins measured after 4 hrs by qRT-PCR method relative to control; type: functional
MONO-MAC-6 [6] = assay: Upregulation of PTGS2 mRNA expression level in human MONO-MAC-6 cells at 5 uM incubated for 30 mins measured after 2 hrs by oligonucleotide array hybridization assay relative to control; type: functional
MONO-MAC-6 [7] = assay: Downregulation of TNFalpha mRNA expression level in human MONO-MAC-6 cells at 5 uM incubated for 30 mins measured after 1 hr by qRT-PCR method relative to control; type: functional
MONO-MAC-6 [8] = assay: Downregulation of CCL20 mRNA expression level in human MONO-MAC-6 cells at 5 uM incubated for 30 mins measured after 4 hrs by oligonucleotide array hybridization assay relative to control; type: functional
Procedure, shortened: (§1)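 Total RNA was isolated, transcribed and labeled with DY-647 dye, then co-hybridized with DY-548-labeled cDNA from untreated cells on an inflammation oligonucleotide chip (780 gene probes). Differential expression >1.5 was taken as significant.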

MONO-MAC-6 [9] = assay: Downregulation of PTX3 mRNA expression level in LPS-stimulated human MONO-MAC-6 cells at 5 uM preincubated for 30 mins followed by LPS stimulation measured after 6 hrs by oligonucleotide array hybridization assay (reference value: 3.18); type: functional; procedure, shortened: as §1
MONO-MAC-6 [10] = assay: Upregulation of CXCL2 mRNA expression level in LPS-stimulated human MONO-MAC-6 cells at 5 uM preincubated for 30 mins followed by LPS stimulation measured after 1 hr by qRT-PCR method (reference value: 1.29); type: functional
MONO-MAC-6 [11] = assay: Upregulation of CCL4 mRNA expression level in LPS-stimulated human MONO-MAC-6 cells at 5 uM preincubated for 30 mins followed by LPS stimulation measured after 1 hr by oligonucleotide array hybridization assay (reference value: 1.14); type: functional
MONO-MAC-6 [12] = assay: Downregulation of PTGS2 mRNA expression level in human MONO-MAC-6 cells at 5 uM incubated for 30 mins measured after 6 hrs by oligonucleotide array hybridization assay relative to control; type: functional; procedure, shortened: as §1
MONO-MAC-6 [13] = assay: Upregulation of IL-6 mRNA expression level in LPS-stimulated human MONO-MAC-6 cells at 5 uM preincubated for 30 mins followed by LPS stimulation measured after 2 hrs by qRT-PCR method (reference value: […]); type: functional
MONO-MAC-6 [14] = assay: Upregulation of PTGS2 mRNA expression level in LPS-stimulated human MONO-MAC-6 cells at 5 uM preincubated for 30 mins followed by LPS stimulation measured after 1 hr by oligonucleotide array hybridization assay (reference value: 1.01); type: functional
MONO-MAC-6 [15] = assay: Upregulation of CXCL3 mRNA expression level in LPS-stimulated human MONO-MAC-6 cells at 5 uM preincubated for 30 mins followed by LPS stimulation measured after 2 hrs by oligonucleotide array hybridization assay (reference value: 3.24); type: functional
MONO-MAC-6 [16] = assay: Upregulation of PTGS2 mRNA expression level in LPS-stimulated human MONO-MAC-6 cells at 5 uM preincubated for 30 mins followed by LPS stimulation measured after 2 hrs by oligonucleotide array hybridization assay (reference value: 1.97); type: functional
MONO-MAC-6 [17] = assay: Upregulation of CXCL2 mRNA expression level in LPS-stimulated human MONO-MAC-6 cells at 5 uM preincubated for 30 mins followed by LPS stimulation measured after 2 hrs by qRT-PCR method (reference value: 4.77); type: functional
MONO-MAC-6 [18] = assay: Upregulation of IL23A mRNA expression level in LPS-stimulated human MONO-MAC-6 cells at 5 uM preincubated for 30 mins followed by LPS stimulation measured after 6 hrs by qRT-PCR method (reference value: 7.18); type: functional
MONO-MAC-6 [19] = assay: Upregulation of CCL20 mRNA expression level in LPS-stimulated human MONO-MAC-6 cells at 5 uM preincubated for 30 mins followed by LPS stimulation measured after 1 hr by oligonucleotide array hybridization assay (reference value: 1.07); type: functional
MONO-MAC-6 [20] = assay: Downregulation of CXCL2 mRNA expression level in human MONO-MAC-6 cells at 5 uM incubated for 30 mins measured after 1 hr by oligonucleotide array hybridization assay relative to control; type: functional; procedure, shortened: as §1
MONO-MAC-6 [21] = assay: Downregulation of CXCL2 mRNA expression level in LPS-stimulated human MONO-MAC-6 cells at 5 uM preincubated for 30 mins followed by LPS stimulation measured after 6 hrs by qRT-PCR method (reference value: 5.22); type: functional
MONO-MAC-6 [22] = assay: Downregulation of CXCL2 mRNA expression level in human MONO-MAC-6 cells at 5 uM incubated for 30 mins measured after 4 hrs by oligonucleotide array hybridization assay relative to control; type: functional; procedure, shortened: as §1

COc1ccc(CCN(C)CCCn2c3ccccc3c3ccccc32)cc1
fold change (FC) (MONO-MAC-6 [1]): 29.11
fold change (FC) (MONO-MAC-6 [2]): 1.17
Ratio [3]: 1.28
fold change (FC) (MONO-MAC-6 [4]): 2.15
fold change (FC) (MONO-MAC-6 [5]): 1.845
fold change (FC) (MONO-MAC-6 [6]): 2.08
fold change (FC) (MONO-MAC-6 [7]): 1.83
fold change (FC) (MONO-MAC-6 [8]): 1.4
fold change (FC) (MONO-MAC-6 [9]): 1.05
fold change (FC) (MONO-MAC-6 [10]): 1.08
fold change (FC) (MONO-MAC-6 [11]): 1.24
fold change (FC) (MONO-MAC-6 [12]): 2.23
fold change (FC) (MONO-MAC-6 [13]): 6.12
fold change (FC) (MONO-MAC-6 [14]): 1.1
fold change (FC) (MONO-MAC-6 [15]): 2.34
fold change (FC) (MONO-MAC-6 [16]): 3.66
fold change (FC) (MONO-MAC-6 [17]): 5.03
fold change (FC) (MONO-MAC-6 [18]): 1.1
fold change (FC) (MONO-MAC-6 [19]): 1.03
fold change (FC) (MONO-MAC-6 [20]): 1.12
fold change (FC) (MONO-MAC-6 [21]): 1.01
fold change (FC) (MONO-MAC-6 [22]): 2.28
